We go through 30 compounds from PubChem BioAssay AID588557 (Sanford-Burnham Center for Chemical Genomics, 2011).

For the test, the system named is CHO-CHOP cells viability, ATPLite luminescence, 6 h. The experiment in a line: CHO-CHOP cell viability loss – 6 h exposure, ATPLite luminescence, cytotoxicity control for UPR apoptotic arm activator project, SAR follow-up (AID 588557). The method, boiled down: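 Test system – CHO-CHOP reporter cells · Dosing – dose response, DMSO ≤1% final · Timing – 16–18 h pre-dosing growth, then 6 h exposure at 37 °C · Measured by – ATPLite 1-Step luminescence · Controls – tunicamycin 10 µg/mL positive, DMSO-only negative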
In general terms: In ATP-based viability assays light output follows the ATP content of the culture.

The source made the active and inactive calls.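 The calls were made as follows: active = cytotoxic IC50, the dose that kills half the cells, at 20 µM or lower; inactive = the rest.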

As to `CC1CCN(S(=O)(=O)c2ccc(NC(=O)c3ccc([N+](=O)[O-])o3)cc2)CC1`, the IC50 – broadly, the concentration at which inhibition is half-maximal – was > 80 µM (inactive). The figure for `O=C(Nc1nc2c(F)cccc2s1)c1ccccn1` is 4.42 µM; for `O=C(Nc1ccc(S(=O)(=O)C2CCOCC2)cc1)c1ccc([N+](=O)[O-])o1` it is > 80 µM (inactive); for `O=C(Nc1ccc(S(=O)(=O)c2ccccc2)cc1)c1ccc([N+](=O)[O-])o1` it is > 80 µM (inactive). In the case of `O=C(Nc1nc2cc(F)cc(F)c2s1)c1ccccn1`, the IC50 was 8.88 µM. `O=C(Nc1nc2cc(F)c(F)cc2s1)c1ccccn1`: the concentration for half-maximal inhibition (IC50) was 8.4 µM. Consider `O=C(Nc1nc2c(F)cc(F)cc2s1)c1ccccn1`, for which the IC50 is 9.57 µM. Regarding `O=C(Nc1nc2c(F)ccc(F)c2s1)c1ccccn1`, the IC50 was 23.6 µM (inactive). The figure for `O=C(Nc1ccc(S(=O)(=O)N2CCC3(CCCCC3)CC2)cc1)c1ccc([N+](=O)[O-])o1` is > 80 µM (inactive); for `CC(C)(C)C1CCN(S(=O)(=O)c2ccc(NC(=O)c3ccc([N+](=O)[O-])o3)cc2)CC1` it is > 80 µM (inactive). In the case of `O=C(Nc1ccc(S(=O)(=O)N2CCC(O)CC2)cc1)c1ccc([N+](=O)[O-])o1`, the IC50 is > 80 µM (inactive). The figure for `O=C(Nc1nc2c(Cl)cc(Cl)cc2s1)c1ccccn1` is > 80 µM (inactive); for `O=C(Nc1ccc(S(=O)(=O)N2CCCCC2)cc1)c1ccc([N+](=O)[O-])o1` it is > 80 µM (inactive); for `CC1(C)CCN(S(=O)(=O)c2ccc(NC(=O)c3ccc([N+](=O)[O-])o3)cc2)CC1` it is > 80 µM (inactive). Regarding `O=C(Nc1nc2ccc(F)cc2s1)c1ccccn1`, the IC50 is 4.52 µM. Turning to `O=C(Nc1nc2c(F)c(F)ccc2s1)c1ccccn1`, the IC50 is 15.1 µM. Take `O=C(Nc1ccc(S(=O)(=O)N2CCC(F)CC2)cc1)c1ccc([N+](=O)[O-])o1`: the IC50 was > 80 µM (inactive). For the compound `O=C(Nc1ccc(S(=O)(=O)C2CCCCC2)cc1)c1ccc([N+](=O)[O-])o1`, the IC50 is > 80 µM (inactive).

With `CC1CN(S(=O)(=O)c2ccc(NC(=O)c3ccc([N+](=O)[O-])o3)cc2)CC(C)O1` (stereo not given), the IC50 is > 80 µM (inactive). The figure for `O=C(Nc1nc2ccc(F)c(F)c2s1)c1ccccn1` is 13.4 µM; for `Cc1cc(C)c2nc(NC(=O)c3ccccn3)sc2c1` it is 16.2 µM. As for `O=C(Nc1nc2cccc(F)c2s1)c1ccccn1`, the IC50 is 7.07 µM. For the compound `O=C(Nc1ccc(S(=O)(=O)N2CCNCC2)cc1)c1ccc([N+](=O)[O-])o1`, the IC50 was > 80 µM (inactive). Turning to `O=C(Nc1nc2cc(F)ccc2s1)c1ccccn1`, the IC50 is 2.7 µM. The figure for `O=C(Nc1ccc(S(=O)(=O)N2CCOCC2)cc1)c1ccc([N+](=O)[O-])s1` is > 80 µM (inactive); for `O=C(Nc1ccc(S(=O)(=O)N2CCOCC2)cc1)c1ccc([N+](=O)[O-])o1` it is > 80 µM (inactive); for `O=C(Nc1ccc(S(=O)(=O)N2CCCC2)cc1)c1ccc([N+](=O)[O-])o1` it is 74.6 µM (inactive). The figure for `O=C(Nc1nc2ccc(Cl)cc2s1)c1ccccn1` is 3.84 µM; for `O=C(Nc1ccc(S(=O)(=O)N2CCC(Cl)CC2)cc1)c1ccc([N+](=O)[O-])o1` it is > 80 µM (inactive).

For the compound `O=C(Nc1nc2ccc(C(F)(F)F)cc2s1)c1ccccn1`, the IC50 is 4.63 µM.
